pIC50: −log10 of the molar value.
Legend:
[1] = Binding affinity to Bovicola ovis recombinant ecdysone receptor ligand binding domain after 3 hrs by fluorescence polarization assay
Outline: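 B. ovis EcR_DEF/USP_DEF LBD heterodimer, co-expressed from baculovirus and purified by IMAC (2.51 mg/mL final). Competes with 36 nM fluorescein–inokosterone A conjugate in 50 mM sodium phosphate, 100 mM NaCl, pH 7.4 with 0.5 mg/mL BSA and 3% v/v DMSO. Compound range 3 nM–3 mM final. Incubated overnight at 4 °C, then 3 h at room temperature before polarisation (mP) read. Triplicate; IC50 from mean.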

Ecdysone receptor = target: T1, Ecdysone receptor (Lucilia cuprina, UniProt O18531); assay: Binding affinity to Lucilia cuprina recombinant ecdysone receptor ligand binding domain after 3 hrs by fluorescence polarization assay
T1 sequence (O18531 whole entry): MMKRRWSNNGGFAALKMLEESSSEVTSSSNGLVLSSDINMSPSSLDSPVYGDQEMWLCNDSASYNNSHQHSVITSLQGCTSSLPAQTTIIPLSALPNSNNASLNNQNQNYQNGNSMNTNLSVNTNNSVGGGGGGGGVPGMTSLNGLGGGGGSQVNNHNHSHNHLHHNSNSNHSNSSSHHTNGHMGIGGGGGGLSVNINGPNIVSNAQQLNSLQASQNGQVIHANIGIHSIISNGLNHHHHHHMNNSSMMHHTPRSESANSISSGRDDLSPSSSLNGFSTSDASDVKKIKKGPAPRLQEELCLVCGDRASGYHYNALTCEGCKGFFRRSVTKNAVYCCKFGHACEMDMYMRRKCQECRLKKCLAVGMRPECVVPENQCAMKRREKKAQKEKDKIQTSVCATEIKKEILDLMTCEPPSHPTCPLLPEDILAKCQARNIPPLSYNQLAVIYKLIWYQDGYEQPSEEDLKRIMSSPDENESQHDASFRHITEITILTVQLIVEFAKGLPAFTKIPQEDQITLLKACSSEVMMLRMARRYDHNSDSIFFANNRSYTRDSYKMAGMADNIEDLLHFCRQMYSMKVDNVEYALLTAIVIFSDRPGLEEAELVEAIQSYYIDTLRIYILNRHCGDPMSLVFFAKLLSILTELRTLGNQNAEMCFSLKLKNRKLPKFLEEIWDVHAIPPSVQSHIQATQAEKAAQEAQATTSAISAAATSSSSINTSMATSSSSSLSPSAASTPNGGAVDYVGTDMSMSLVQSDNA
Outline: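 L. cuprina EcR_DEF/USP_DEF LBD heterodimer, baculovirus co-expressed and IMAC-purified, used at 1.14 mg/mL. Fluorescence polarisation competition against 36 nM fluorescein–inokosterone A conjugate, with 0.5 mg/mL BSA and 3% v/v DMSO in 50 mM sodium phosphate/100 mM NaCl, pH 7.4. Test range 3 nM–3 mM final. Overnight at 4 °C, then 3 h re-equilibration at room temperature, mP read. Triplicate on one plate; IC50 from mean.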

pIC50 [1]	pIC50 (Ecdysone receptor)	SMILES
4.15	–	C=C1C(CCCC)=C(C#N)C(=O)N1c1c(C)cccc1[N+](=O)[O-]
5.15	–	C=C1C(C)=C(C#N)C(=O)N1c1cc(Cl)c(Cl)cc1Cl
4.26	–	C=C1C(C)=C(C#N)C(=O)N1c1c(C)cc(Cl)cc1Cl
4.32	–	C=C1C(C)=C(C#N)C(=O)N1c1c(C)cc(Cl)cc1C
4.17	–	C=C1C(C)=C(C#N)C(=O)N1c1c(C)cc(C)cc1C
4.76	–	C=C1C(CC)=C(C#N)C(=O)N1c1cccc(Cl)c1Cl
4.82	–	C=C1C(CC)=C(C#N)C(=O)N1c1cccc(Cl)c1C
4.10	–	C=C1C(CC)=C(C#N)C(=O)N1c1c(C)cccc1CC
5.26	5.14	C=C1C(CC)=C(C#N)C(=O)N1c1cc(Cl)c(Cl)cc1Cl
3.80	–	C=C1C(CC)=C(C#N)C(=O)N1c1c(Cl)cc(Cl)cc1Cl
4.96	–	C=C1C(CC(C)C)=C(C#N)C(=O)N1c1ccccc1C
4.07	–	C=C1C(C)=C(C#N)C(=O)N1C1CCCC1
4.30	–	C=C1C(C)=C(C#N)C(=O)N1C1CCCCC1
4.56	–	C=C1C(CCC)=C(C#N)C(=O)N1C1CCCCC1
3.60	–	C=C1C(C)=C(C#N)C(=O)N1C1CCCC(C)C1C (stereo not drawn)
4.32	–	C=C1C(C)=C(C#N)C(=O)N1C1CC2CCC1C2 (stereo not drawn)
4.59	–	C=C1C(C)=C(C#N)C(=O)N1C1CCCc2ccccc21 (stereo not drawn)
4.43	–	C=C1C(C)=C(C#N)C(=O)N1Cc1ccccc1Cl
4.02	–	C=C1C(C)=C(C#N)C(=O)N1c1ccc(Cl)cn1
4.35	–	C=C1C(C)=C(C#N)C(=O)N1c1ncc(Cl)cc1Cl
4.59	–	C=C1C(C)=C(C#N)C(=O)N1c1cnc2ccccc2c1
4.05	–	C=C1C(C)=C(C#N)C(=O)N1c1nccs1
4.35	–	C=C1C(C)=C(C(C)=O)C(=O)N1c1cc(Cl)c(Cl)cc1Cl
4.26	–	C=C1C(C)=C(C#N)C(=O)N1c1ccccc1Cl

pIC50 [1]	pIC50 (Ecdysone receptor)	SMILES
4.43	–	C=C1C(C)=C(C#N)C(=O)N1c1ccccc1Br
4.10	–	C=C1C(C)=C(C#N)C(=O)N1c1ccccc1C
4.65	–	C=C1C(C)=C(C#N)C(=O)N1c1ccccc1C(C)C
4.76	–	C=C1C(C)=C(C#N)C(=O)N1c1ccccc1C(C)(C)C
4.56	4.32	C=C1C(C)=C(C#N)C(=O)N1c1ccccc1C(F)(F)F
4.96	–	C=C1C(C)=C(C#N)C(=O)N1c1ccccc1OC
3.46	–	C=C1C(C)=C(C#N)C(=O)N1c1ccccc1OCC
4.72	–	C=C1C(C)=C(C#N)C(=O)N1c1cccc(Cl)c1
4.60	–	C=C1C(C)=C(C#N)C(=O)N1c1cccc(SC)c1
4.66	–	C=C1C(C)=C(C#N)C(=O)N1c1cccc(C(F)(F)F)c1
3.82	–	C=C1C(C)=C(C#N)C(=O)N1c1ccc(N(C)C)cc1
3.24	–	C=C1C(C)=C(C#N)C(=O)N1c1ccc(NC(C)=O)cc1
4.65	–	C=C1C(C)=C(C#N)C(=O)N1c1cccc(Cl)c1Cl
4.05	–	C=C1C(C)=C(C#N)C(=O)N1c1ccc(F)cc1F
3.82	–	C=C1C(C)=C(C#N)C(=O)N1c1ccc(OC)cc1OC
4.90	–	C=C1C(C)=C(C#N)C(=O)N1c1cc(Cl)ccc1Cl
4.03	–	C=C1C(C)=C(C#N)C(=O)N1c1cc(Cl)ccc1O
3.19	–	C=C1C(C)=C(C#N)C(=O)N1c1cc(Cl)ccc1OC
3.80	–	C=C1C(C)=C(C#N)C(=O)N1c1c(C)cccc1[N+](=O)[O-]
4.70	–	C=C1C(C)=C(C#N)C(=O)N1c1ccc(F)c([N+](=O)[O-])c1
4.17	–	C=C1C(C)=C(C#N)C(=O)N1c1ccc2c(c1)OCO2
5.01	4.56	C=C1C(C)=C(C#N)C(=O)N1c1cc(Cl)cc(Cl)c1
4.82	–	C=C1C(C)=C(C#N)C(=O)N1c1ccc(Cl)c(Cl)c1Cl
4.76	–	C=C1C(CCCC)=C(C#N)C(=O)N1c1c(C)cc(Cl)cc1C(C)C

pIC50 [1]	pIC50 (Ecdysone receptor)	SMILES
4.96	–	C=C1C(CCCC)=C(C#N)C(=O)N1c1c(C)cc(C)cc1C
4.68	–	C=C1C(CCCC)=C(C#N)C(=O)N1c1cc(OC)c(OC)c(OC)c1
5.17	–	C=C1C(CC(C)C)=C(C#N)C(=O)N1c1cc(Cl)ccc1Cl
4.35	–	C=C1C(CC(C)C)=C(C#N)C(=O)N1c1c(Cl)c(Cl)cc(Cl)c1Cl
4.06	–	CN(C(=O)C1CCCCC1)N1C(=O)C(C#N)=C2CCCC=C21
4.60	–	C=C1C(C)=C(C#N)C(=O)N1c1ccccc1-c1ccccc1
4.35	–	C=C1C(C)=C(C#N)C(=O)N1c1ccccc1OC(F)(F)F
5.07	–	C=C1C(c2ccccc2)=C(C#N)C(=O)N1c1cc(Cl)ccc1Cl
4.90	–	C=C1C(c2ccccc2)=C(C#N)C(=O)N1c1cc(C)ccc1F
4.60	–	C=C1C(C)=C(C#N)C(=O)N1c1ccccc1Oc1ccccc1
4.65	–	C=C1C(C)=C(C#N)C(=O)N1c1ccccc1Cc1ccccc1
4.74	–	C=C1C(C)=C(C#N)C(=O)N1c1cccc(Oc2ccccc2)c1
4.66	–	C=C1C(CCCCCCCC)=C(C#N)C(=O)N1c1c(C)cc(C)cc1C
2.64	–	CCC/C=C1\C(C)=C(C#N)C(=O)N1c1c(C(C)(C)C)ccc(Cl)c1C
4.19	–	COc1cc(OC)cc(N2C(=O)C(C#N)=C(C)/C2=C/C(C)C)c1
4.46	–	C=C1C(C)=C(C#N)C(=O)N1c1ccc(-c2ccccc2)cc1
3.40	–	C=C1C(C)=C(C#N)C(=O)N1c1ccc(N(C)C(C)=O)cc1
5.30	5.19	C=C1C(C)=C(C#N)C(=O)N1c1cc(C(C)(C)C)ccc1C(C)(C)C
4.82	–	C=C1C(C)=C(C#N)C(=O)N1c1ccc(Cl)c2ccccc12
4.14	–	C=C1C(CC)=C(C#N)C(=O)N1NC(=O)c1ccc(Cl)cc1
5.35	–	C=C1C(C)=C(C#N)C(=O)N1c1cc(C(F)(F)F)ccc1C(F)(F)F
4.26	–	C=C1C(C)=C(C#N)C(=O)N1c1cc([N+](=O)[O-])ccc1OC
4.26	–	C=C1C(C)=C(C#N)C(=O)N1c1cc(Cl)ccc1OC(=O)CC
4.80	–	C=C1C(C)=C(C(=O)C(C)C)C(=O)N1c1cc(Cl)c(Cl)cc1Cl

pIC50 [1]	pIC50 (Ecdysone receptor)	SMILES
4.96	–	C=C1C(C)=C(C(=O)OCC)C(=O)N1c1cc(Cl)c(Cl)cc1Cl
4.68	4.63	C=C1C(C)=C(C#N)C(=O)N1c1c(C(C)C)cccc1C(C)C
3.80	–	C=C1C(C)=C(C#N)C(=O)N1c1c(C)cccc1C(C)(C)C
3.82	–	C=C1C(C)=C(C#N)C(=O)N1c1c(CC)cccc1C(C)(C)C
4.74	–	C=C1C(C)=C(C(=O)c2ccccc2)C(=O)N1c1cc(C(F)(F)F)ccc1Cl
4.24	–	C=C1C(C)=C(C(=O)c2ccccc2)C(=O)N1c1c(C)cccc1C(C)C
4.95	5.07	C=C1C(C)=C(C#N)C(=O)N1c1cc(Cl)c(C(C)(C)C)cc1Cl
4.70	–	C=C1C(C)=C(C#N)C(=O)N1c1c(C)cc(Cl)cc1C(C)C
3.80	–	C=C1C(C)=C(C#N)C(=O)N1c1c(C)cc(C)cc1C(F)(C(F)(F)F)C(F)(F)F
2.65	–	C=C1C(C)=C(C(=O)c2ccccc2)C(=O)N1c1c(C(C)C)cccc1C(C)C
5.05	–	C=C1C(C)=C(C(=O)c2ccccc2)C(=O)N1c1cc(Cl)c(Cl)cc1Cl
4.40	–	C=C1C(CC)=C(C#N)C(=O)N1c1ccccc1C(C)(C)C
4.59	–	C=C1C(CC)=C(C#N)C(=O)N1c1ccccc1OC(F)(F)F
4.36	–	C=C1C(C)=C(C(=O)c2ccccc2)C(=O)N1c1c(C)cc(C)cc1C
4.35	–	C=C1C(CC)=C(C#N)C(=O)N1c1c(C)cccc1C(C)C
4.32	–	C=C1C(CCC)=C(C#N)C(=O)N1c1c(C)cccc1CC
4.98	–	C=C1C(CCC)=C(C#N)C(=O)N1c1c(C)cccc1C(C)C
5.02	4.82	C=C1C(C(C)C)=C(C#N)C(=O)N1c1ccccc1C(C)(C)C
4.96	–	C=C1C(C(C)C)=C(C#N)C(=O)N1c1c(C)cc(Cl)cc1C
4.26	–	C=C1C(C(C)C)=C(C#N)C(=O)N1c1c(C)cc(C)cc1C
4.82	–	C=C1C(CCCC)=C(C#N)C(=O)N1c1ccccc1OC(F)(F)F
4.46	–	C=C1C(CCCC)=C(C#N)C(=O)N1c1c(C)cccc1C
4.69	–	C=C1C(CCCC)=C(C#N)C(=O)N1c1c(C)cccc1C(C)C
4.07	–	C/C=C1\C(C)=C(C#N)C(=O)N1c1c(Cl)cc(Cl)cc1Cl (mixture of isomers)
